# Test results as given in article PMC3902791 (Molecular imaging and biology : MIB : the official …, 2012).
# Where two headings read alike, the source gives them in different places.
# Parameters: species or system human
# In short: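 Organ time–activity curves came from whole-body scan VOI data. These were fitted mono-exponentially in five animals; in the sixth, with two scans, a linear fit to the log values was used. Time-integrated activity coefficients were scaled by the ratio of body-mass-normalised human to CT-derived macaque organ masses. Intestinal values were split in thirds across small intestine, ULI and LLI. Organ doses (mSv/MBq) were computed per animal with the OLINDA/EXM 1.1 adult male model.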
smiles,measurement,setting,value
"O=C(O)C[18F] [^18F-FACE, ^18F-fluoroacetate]","Organ dose to adult human model, Lungs","from animal 2, male",0.010 mSv/MBq
same,"Organ dose to adult human model, Muscle","from animal 2, male",0.010 mSv/MBq
same,"Organ dose to adult human model, Osteogenic cells","from animal 2, male",0.014 mSv/MBq
same,"Organ dose to adult human model, Pancreas","from animal 2, male",0.014 mSv/MBq
same,"Organ dose to adult human model, Red marrow","from animal 2, male",0.011 mSv/MBq
same,"Organ dose to adult human model, Skin","from animal 2, male",0.007 mSv/MBq
same,"Organ dose to adult human model, Small intestine","from animal 2, male",0.045 mSv/MBq
same,"Organ dose to adult human model, Spleen","from animal 2, male",0.011 mSv/MBq
same,"Organ dose to adult human model, Stomach wall","from animal 2, male",0.013 mSv/MBq
same,"Organ dose to adult human model, Testes","from animal 2, male",0.009 mSv/MBq
same,"Organ dose to adult human model, Thymus","from animal 2, male",0.010 mSv/MBq
same,"Organ dose to adult human model, Thyroid","from animal 2, male",0.009 mSv/MBq
same,"Organ dose to adult human model, ULI wall (upper large intestine)","from animal 2, male",0.071 mSv/MBq
same,"Organ dose to adult human model, Urinary bladder wall","from animal 2, male",0.015 mSv/MBq
same,"Dose to adult human model, Total body","from animal 3, male",0.012 mSv/MBq
same,"ED effective dose, adult human model","from animal 3, male",0.028 mSv/MBq
same,"EDE effective dose equivalent, adult human model","from animal 3, male",0.030 mSv/MBq
same,"Organ dose to adult human model, Adrenals","from animal 3, male",0.013 mSv/MBq
same,"Organ dose to adult human model, Brain","from animal 3, male",0.009 mSv/MBq
same,"Organ dose to adult human model, Breasts","from animal 3, male",0.008 mSv/MBq
same,"Organ dose to adult human model, Gallbladder wall","from animal 3, male",0.017 mSv/MBq
same,"Organ dose to adult human model, Heart wall","from animal 3, male",0.020 mSv/MBq
same,"Organ dose to adult human model, Kidneys","from animal 3, male",0.034 mSv/MBq
same,"Organ dose to adult human model, LLI wall (lower large intestine)","from animal 3, male",0.120 mSv/MBq
same,"Organ dose to adult human model, Liver","from animal 3, male",0.014 mSv/MBq
same,"Organ dose to adult human model, Lungs","from animal 3, male",0.010 mSv/MBq
same,"Organ dose to adult human model, Muscle","from animal 3, male",0.011 mSv/MBq
same,"Organ dose to adult human model, Osteogenic cells","from animal 3, male",0.016 mSv/MBq
same,"Organ dose to adult human model, Pancreas","from animal 3, male",0.014 mSv/MBq
same,"Organ dose to adult human model, Red marrow","from animal 3, male",0.012 mSv/MBq
same,"Organ dose to adult human model, Skin","from animal 3, male",0.008 mSv/MBq
same,"Organ dose to adult human model, Small intestine","from animal 3, male",0.055 mSv/MBq
same,"Organ dose to adult human model, Spleen","from animal 3, male",0.012 mSv/MBq
same,"Organ dose to adult human model, Stomach wall","from animal 3, male",0.014 mSv/MBq
same,"Organ dose to adult human model, Testes","from animal 3, male",0.010 mSv/MBq
same,"Organ dose to adult human model, Thymus","from animal 3, male",0.010 mSv/MBq
same,"Organ dose to adult human model, Thyroid","from animal 3, male",0.010 mSv/MBq
same,"Organ dose to adult human model, ULI wall (upper large intestine)","from animal 3, male",0.088 mSv/MBq
same,"Organ dose to adult human model, Urinary bladder wall","from animal 3, male",0.017 mSv/MBq
same,"Dose to adult human model, Total body","from animal 4, female",0.008 mSv/MBq
same,"ED effective dose, adult human model","from animal 4, female",0.016 mSv/MBq
same,"EDE effective dose equivalent, adult human model","from animal 4, female",0.019 mSv/MBq
same,"Organ dose to adult human model, Adrenals","from animal 4, female",0.010 mSv/MBq
same,"Organ dose to adult human model, Brain","from animal 4, female",0.005 mSv/MBq
same,"Organ dose to adult human model, Breasts","from animal 4, female",0.005 mSv/MBq
same,"Organ dose to adult human model, Gallbladder wall","from animal 4, female",0.040 mSv/MBq
same,"Organ dose to adult human model, Heart wall","from animal 4, female",0.027 mSv/MBq
same,"Organ dose to adult human model, Kidneys","from animal 4, female",0.026 mSv/MBq
same,"Organ dose to adult human model, LLI wall (lower large intestine)","from animal 4, female",0.060 mSv/MBq
same,"Organ dose to adult human model, Liver","from animal 4, female",0.032 mSv/MBq
same,"Organ dose to adult human model, Lungs","from animal 4, female",0.007 mSv/MBq
same,"Organ dose to adult human model, Muscle","from animal 4, female",0.007 mSv/MBq
same,"Organ dose to adult human model, Osteogenic cells","from animal 4, female",0.010 mSv/MBq
same,"Organ dose to adult human model, Ovaries","from animal 4, female",0.013 mSv/MBq
same,"Organ dose to adult human model, Pancreas","from animal 4, female",0.010 mSv/MBq
same,"Organ dose to adult human model, Red marrow","from animal 4, female",0.007 mSv/MBq
same,"Organ dose to adult human model, Skin","from animal 4, female",0.005 mSv/MBq
same,"Organ dose to adult human model, Small intestine","from animal 4, female",0.029 mSv/MBq
same,"Organ dose to adult human model, Spleen","from animal 4, female",0.008 mSv/MBq
same,"Organ dose to adult human model, Stomach wall","from animal 4, female",0.009 mSv/MBq
same,"Organ dose to adult human model, Thymus","from animal 4, female",0.007 mSv/MBq
same,"Organ dose to adult human model, Thyroid","from animal 4, female",0.006 mSv/MBq
same,"Organ dose to adult human model, ULI wall (upper large intestine)","from animal 4, female",0.045 mSv/MBq
same,"Organ dose to adult human model, Urinary bladder wall","from animal 4, female",0.014 mSv/MBq
same,"Organ dose to adult human model, Uterus","from animal 4, female",0.011 mSv/MBq
same,"Dose to adult human model, Total body","from animal 5, female",0.010 mSv/MBq
same,"ED effective dose, adult human model","from animal 5, female",0.018 mSv/MBq
same,"EDE effective dose equivalent, adult human model","from animal 5, female",0.021 mSv/MBq
same,"Organ dose to adult human model, Adrenals","from animal 5, female",0.012 mSv/MBq
same,"Organ dose to adult human model, Brain","from animal 5, female",0.008 mSv/MBq
same,"Organ dose to adult human model, Breasts","from animal 5, female",0.008 mSv/MBq
same,"Organ dose to adult human model, Gallbladder wall","from animal 5, female",0.036 mSv/MBq
same,"Organ dose to adult human model, Heart wall","from animal 5, female",0.015 mSv/MBq
same,"Organ dose to adult human model, Kidneys","from animal 5, female",0.042 mSv/MBq
same,"Organ dose to adult human model, LLI wall (lower large intestine)","from animal 5, female",0.062 mSv/MBq
same,"Organ dose to adult human model, Liver","from animal 5, female",0.015 mSv/MBq
same,"Organ dose to adult human model, Lungs","from animal 5, female",0.009 mSv/MBq
same,"Organ dose to adult human model, Muscle","from animal 5, female",0.010 mSv/MBq
same,"Organ dose to adult human model, Osteogenic cells","from animal 5, female",0.014 mSv/MBq
same,"Organ dose to adult human model, Ovaries","from animal 5, female",0.017 mSv/MBq
same,"Organ dose to adult human model, Pancreas","from animal 5, female",0.013 mSv/MBq
same,"Organ dose to adult human model, Red marrow","from animal 5, female",0.010 mSv/MBq
same,"Organ dose to adult human model, Skin","from animal 5, female",0.007 mSv/MBq
same,"Organ dose to adult human model, Small intestine","from animal 5, female",0.031 mSv/MBq
same,"Organ dose to adult human model, Spleen","from animal 5, female",0.011 mSv/MBq
same,"Organ dose to adult human model, Stomach wall","from animal 5, female",0.012 mSv/MBq
same,"Organ dose to adult human model, Thymus","from animal 5, female",0.009 mSv/MBq
same,"Organ dose to adult human model, Thyroid","from animal 5, female",0.009 mSv/MBq
same,"Organ dose to adult human model, ULI wall (upper large intestine)","from animal 5, female",0.047 mSv/MBq
same,"Organ dose to adult human model, Urinary bladder wall","from animal 5, female",0.017 mSv/MBq
same,"Organ dose to adult human model, Uterus","from animal 5, female",0.014 mSv/MBq
same,"Dose to adult human model, Total body","from animal 6, female",0.012 mSv/MBq
same,"ED effective dose, adult human model","from animal 6, female",0.018 mSv/MBq
same,"EDE effective dose equivalent, adult human model","from animal 6, female",0.019 mSv/MBq
same,"Organ dose to adult human model, Adrenals","from animal 6, female",0.013 mSv/MBq
same,"Organ dose to adult human model, Brain","from animal 6, female",0.010 mSv/MBq
same,"Organ dose to adult human model, Breasts","from animal 6, female",0.009 mSv/MBq
same,"Organ dose to adult human model, Gallbladder wall","from animal 6, female",0.016 mSv/MBq
same,"Organ dose to adult human model, Heart wall","from animal 6, female",0.017 mSv/MBq
same,"Organ dose to adult human model, Kidneys","from animal 6, female",0.026 mSv/MBq
same,"Organ dose to adult human model, LLI wall (lower large intestine)","from animal 6, female",0.052 mSv/MBq
same,"Organ dose to adult human model, Liver","from animal 6, female",0.017 mSv/MBq
same,"Organ dose to adult human model, Lungs","from animal 6, female",0.011 mSv/MBq
same,"Organ dose to adult human model, Muscle","from animal 6, female",0.011 mSv/MBq
same,"Organ dose to adult human model, Osteogenic cells","from animal 6, female",0.017 mSv/MBq
same,"Organ dose to adult human model, Ovaries","from animal 6, female",0.018 mSv/MBq
same,"Organ dose to adult human model, Pancreas","from animal 6, female",0.014 mSv/MBq
same,"Organ dose to adult human model, Red marrow","from animal 6, female",0.011 mSv/MBq
same,"Organ dose to adult human model, Skin","from animal 6, female",0.009 mSv/MBq
same,"Organ dose to adult human model, Small intestine","from animal 6, female",0.029 mSv/MBq
same,"Organ dose to adult human model, Spleen","from animal 6, female",0.013 mSv/MBq
same,"Organ dose to adult human model, Stomach wall","from animal 6, female",0.013 mSv/MBq
same,"Organ dose to adult human model, Thymus","from animal 6, female",0.011 mSv/MBq
same,"Organ dose to adult human model, Thyroid","from animal 6, female",0.011 mSv/MBq
same,"Organ dose to adult human model, ULI wall (upper large intestine)","from animal 6, female",0.040 mSv/MBq
same,"Organ dose to adult human model, Urinary bladder wall","from animal 6, female",0.021 mSv/MBq
same,"Organ dose to adult human model, Uterus","from animal 6, female",0.016 mSv/MBq
